Reference: ChEMBL document CHEMBL1275427, “Antimicrobial susceptibilities of geographically diverse clinical human isolates of Leptospira” (2008)
In brackets after ≈: the same amount, converted by molar mass.

Legend:
Format in all cases: functional
[1] = Antimicrobial activity against Leptospira interrogans serovar Pomona isolate 4 by broth microdilution method
Method in brief: (§1)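 Strains grown 7 days in EMJH medium at 30°C; inoculum counted by Petroff-Hausser chamber under dark-field microscopy and added at 2 × 10^6 organisms/ml. Twofold serial dilutions in EMJH, final 32.0 to 0.016 μg/ml (units/ml for penicillin), 96-well round-bottom plates, 30°C. alamarBlue added day 3; colour read day 5. MIC is lowest concentration without blue-to-pink change. Triplicate runs, median reported; L. interrogans Icterohaemorrhagiae quality control.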

[2] = Antimicrobial activity against Leptospira interrogans serovar Icterohaemorrhagiae isolate 10 by broth microdilution method; method in brief: as §1
[3] = Antimicrobial activity against Leptospira interrogans serovar Pyrogenes isolate 5 by broth microdilution method; method in brief: as §1
[4] = Antimicrobial activity against Leptospira interrogans serovar Grippotyphosa isolate 2 by broth microdilution method
Method in brief: (§2)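 Serial twofold dilutions in EMJH medium, final 32.0 to 0.016 μg/ml (units/ml for penicillin). Inoculum from 7-day EMJH cultures grown at 30°C, counted by Petroff-Hausser chamber under dark-field microscopy, added at 2 × 10^6 organisms/ml. Plates incubated at 30°C; alamarBlue added on day 3 and colour read on day 5. MIC is the lowest concentration without blue-to-pink change; median of triplicate runs.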

[5] = system: Leptospira weilii; experiment: Antimicrobial activity against Leptospira weilii isolate 6 by broth microdilution method; method in brief: as §1
[6] = system: Leptospira kirschneri serovar Grippotyphosa; experiment: Antimicrobial activity against Leptospira kirschneri serovar Grippotyphosa isolate 13 by broth microdilution method; method in brief: as §2
[7] = system: Leptospira weilii; experiment: Antimicrobial activity against Leptospira weilii isolate 8 by broth microdilution method; method in brief: as §1
[8] = Antimicrobial activity against Leptospira interrogans serovar Bataviae isolate 1 by broth microdilution method; method in brief: as §1
[9] = Antimicrobial activity against Leptospira interrogans isolate 7 by broth microdilution method; method in brief: as §2
[10] = Antimicrobial activity against Leptospira interrogans serovar Canicola isolate 11 by broth microdilution method; method in brief: as §1
[11] = Antimicrobial activity against Leptospira interrogans serovar Icterohaemorrhagiae isolate 3 by broth microdilution method; method in brief: as §1
[12] = Antimicrobial activity against Leptospira interrogans serovar Icterohaemorrhagiae isolate 9 by broth microdilution method; method in brief: as §1
[13] = Antimicrobial activity against Leptospira interrogans serovar Pomona isolate 12 by broth microdilution method; method in brief: as §1
[14] = Leptospira interrogans, isolate 4, read-out: MIC
[15] = Leptospira interrogans, isolate 10, read-out: MIC
[16] = Leptospira interrogans, isolate 5, read-out: MIC
[17] = Leptospira weilii, isolate 6, read-out: MIC
[18] = Leptospira kirschneri, isolate 13, read-out: MIC
[19] = Leptospira weilii, isolate 8, read-out: MIC
[20] = Leptospira interrogans, isolate 1, read-out: MIC
[21] = Leptospira interrogans, isolate 7, read-out: MIC
[22] = Leptospira interrogans, isolate 11, read-out: MIC
[23] = Leptospira interrogans, isolate 3, read-out: MIC
[24] = Leptospira interrogans, isolate 9, read-out: MIC
[25] = Leptospira interrogans, isolate 12, read-out: MIC

SMILES | MIC [1, 14] [mg/L] | MIC [2, 15] [mg/L] | MIC [3, 16] [mg/L] | MIC [4] [mg/L] | MIC [5, 17] [mg/L] | MIC [6, 18] [mg/L] | MIC [7, 19] [mg/L] | MIC [8, 20] [mg/L] | MIC [9, 21] [mg/L] | MIC [10, 22] [mg/L] | MIC [11, 23] [mg/L] | MIC [12, 24] [mg/L] | MIC [13, 25] [mg/L] | also measured
CC1(C)S[C@@H]2[C@H](NC(=O)[C@H](N)c3ccccc3)C(=O)N2[C@H]1C(=O)O [AMPICILLIN] | < 0.016 | < 0.016 | < 0.016 | < 0.016 | < 0.016 | < 0.016 | < 0.016 | < 0.016 | < 0.016 | < 0.016 | < 0.016 | < 0.016 | < 0.016 | –
CC[C@H]1OC(=O)[C@H](C)[C@@H](O[C@H]2C[C@@](C)(OC)[C@@H](O)[C@H](C)O2)[C@H](C)[C@@H](O[C@@H]2O[C@H](C)C[C@H](N(C)C)[C@H]2O)[C@](C)(O)C[C@@H](C)CN(C)[C@H](C)[C@@H](O)[C@]1(C)O [AZITHROMYCIN] | < 0.016 | < 0.016 | < 0.016 | < 0.016 | < 0.016 | < 0.016 | < 0.016 | < 0.016 | < 0.016 | < 0.016 | < 0.016 | < 0.016 | < 0.016 | –
CO/N=C(\C(=O)N[C@@H]1C(=O)N2C(C(=O)[O-])=C(C[N+]3(C)CCCC3)CS[C@H]12)c1csc(N)n1 [CEFEPIME] | < 0.016 | < 0.016 | < 0.016 | < 0.016 | < 0.016 | < 0.016 | < 0.016 | < 0.016 | < 0.016 | < 0.016 | < 0.016 | < 0.016 | < 0.016 | –
CO/N=C(\C(=O)N[C@@H]1C(=O)N2C(C(=O)O)=C(COC(C)=O)CS[C@H]12)c1csc(N)n1 [CEFOTAXIME] | < 0.016 | < 0.016 | < 0.016 | 0.03 (≈ 0.0659 µM) | 0.03 (≈ 0.0659 µM) | < 0.016 | 0.03 (≈ 0.0659 µM) | < 0.016 | 0.03 (≈ 0.0659 µM) | < 0.016 | < 0.016 | < 0.016 | < 0.016 | –
CO/N=C(\C(=O)N[C@@H]1C(=O)N2C(C(=O)O)=C(CSc3nc(=O)c(O)nn3C)CS[C@H]12)c1csc(N)n1 [CEFTRIAXONE] | 0.06 (≈ 0.108 µM) | < 0.016 | < 0.016 | 0.06 (≈ 0.108 µM) | 0.06 (≈ 0.108 µM) | < 0.016 | 0.03 (≈ 0.0541 µM) | 0.03 (≈ 0.0541 µM) | 0.06 (≈ 0.108 µM) | 0.03 (≈ 0.0541 µM) | < 0.016 | < 0.016 | < 0.016 | –
O=C(O)c1cn(C2CC2)c2cc(N3CCNCC3)c(F)cc2c1=O [CIPROFLOXACIN] | 0.25 (≈ 0.754 µM) | 0.125 (≈ 0.377 µM) | 0.125 (≈ 0.377 µM) | 0.125 (≈ 0.377 µM) | 0.125 (≈ 0.377 µM) | 0.03 (≈ 0.0905 µM) | 0.125 (≈ 0.377 µM) | 0.125 (≈ 0.377 µM) | 0.125 (≈ 0.377 µM) | 0.06 (≈ 0.181 µM) | 0.125 (≈ 0.377 µM) | 0.125 (≈ 0.377 µM) | 0.06 (≈ 0.181 µM) | –
CC[C@H]1OC(=O)[C@H](C)[C@@H](O[C@H]2C[C@@](C)(OC)[C@@H](O)[C@H](C)O2)[C@H](C)[C@@H](O[C@@H]2O[C@H](C)C[C@H](N(C)C)[C@H]2O)[C@](C)(OC)C[C@@H](C)C(=O)[C@H](C)[C@@H](O)[C@]1(C)O [CLARITHROMYCIN] | < 0.016 | < 0.016 | < 0.016 | < 0.016 | < 0.016 | < 0.016 | < 0.016 | < 0.016 | < 0.016 | < 0.016 | < 0.016 | < 0.016 | < 0.016 | –
C[C@H]1c2cccc(O)c2C(=O)C2=C(O)[C@]3(O)C(=O)C(C(N)=O)=C(O)[C@@H](N(C)C)[C@@H]3[C@@H](O)[C@@H]21.O [DOXYCYCLINE] | 2 | 0.5 | 1 | 1 | 0.5 | < 0.016 | 0.5 | 1 | 0.25 | 0.06 | 2 | 0.25 | 0.06 | –
C[C@H]1COc2c(N3CCN(C)CC3)c(F)cc3c(=O)c(C(=O)O)cn1c23.C[C@H]1COc2c(N3CCN(C)CC3)c(F)cc3c(=O)c(C(=O)O)cn1c23.O [LEVOFLOXACIN] | 0.125 | 0.125 | 0.06 | 0.06 | 0.06 | < 0.016 | 0.125 | 0.06 | 0.06 | 0.03 | 0.06 | 0.125 | < 0.016 | –
COc1c(N2C[C@@H]3CCCN[C@@H]3C2)c(F)cc2c(=O)c(C(=O)O)cn(C3CC3)c12 [MOXIFLOXACIN] | 0.125 (≈ 0.311 µM) | 0.125 (≈ 0.311 µM) | 0.06 (≈ 0.149 µM) | 0.06 (≈ 0.149 µM) | 0.06 (≈ 0.149 µM) | 0.03 (≈ 0.0747 µM) | 0.125 (≈ 0.311 µM) | 0.06 (≈ 0.149 µM) | 0.06 (≈ 0.149 µM) | 0.03 (≈ 0.0747 µM) | 0.06 (≈ 0.149 µM) | 0.125 (≈ 0.311 µM) | < 0.016 | –
CC1(C)S[C@@H]2[C@H](NC(=O)Cc3ccccc3)C(=O)N2[C@H]1C(=O)O [PENICILLIN G] | – | – | – | – | – | – | – | – | – | – | – | – | – | MIC [1]: 0.06 U/ml; MIC [2]: <0.016 U/ml; MIC [3]: <0.016 U/ml; MIC [5]: 0.03 U/ml; MIC [6]: 0.125 U/ml; MIC [7]: 0.06 U/ml; MIC [8]: <0.016 U/ml; MIC [9]: 0.06 U/ml; MIC [10]: 0.25 U/ml; MIC [11]: <0.016 U/ml; MIC [12]: <0.016 U/ml; MIC [13]: 0.06 U/ml
CN(C)[C@@H]1C(O)=C(C(N)=O)C(=O)[C@@]2(O)C(O)=C3C(=O)c4c(O)cccc4[C@@](C)(O)[C@H]3C[C@@H]12 [TETRACYCLINE] | 2 (≈ 4.5 µM) | 0.5 (≈ 1.13 µM) | 4 (≈ 9 µM) | 1 (≈ 2.25 µM) | 1 (≈ 2.25 µM) | < 0.016 | 0.5 (≈ 1.13 µM) | 1 (≈ 2.25 µM) | 1 (≈ 2.25 µM) | 0.125 (≈ 0.281 µM) | 4 (≈ 9 µM) | 1 (≈ 2.25 µM) | 0.125 (≈ 0.281 µM) | –
